Published values pooled from the literature.
Lines come from different studies, so protocols differ.
SQLE: Squalene monooxygenase (SQLE, Homo sapiens, UniProt Q14534)
ADRA1A: Alpha-1A adrenergic receptor (ADRA1A, Homo sapiens, UniProt P35348)
Tspo: Translocator protein (Tspo, Rattus norvegicus, UniProt P16257)

Structure (SMILES) | target | assay | system | conditions | Ki [µM]
CCN(CC)C(C)CN1c2ccccc2Sc2ccccc21 (stereo not shown) | SQLE | enzyme activity, inhibitor | – | – | 0.65
COc1cc2c3c(c1OC)-c1c(OC)ccc(N4CCOCC4)c1CC3N(C)CC2 (stereo not shown) | ADRA1A | cell-free assay, radioligand | – | – | 0.643
Cc1cc(Oc2ncccc2CN2CCN(CCc3ccccc3)CC2)ccc1-c1c(C)c(=O)[nH]c(=O)n1C | ADRA1A | ligand displacement, radioligand | – | – | 0.296
N#Cc1ccc2c(c1)N(CCCN1CCC(O)CC1)c1ccccc1S2 | SQLE | enzyme activity, inhibitor | – | – | 0.69
COc1cc(O)c2c(c1)oc(=O)c1c3cc(O)c(O)cc3oc21 | Alpha-glucosidase MAL12 (MAL12, Saccharomyces cerevisiae S288c, UniProt P53341) | enzyme activity, inhibitor | – | – | 30
O=C[C@H](O)[C@@H](O)[C@H](O)[C@H](O)COP(=O)(O)O | Hexokinase HKDC1 (Homo sapiens, UniProt Q2TB90) | enzyme activity, inhibitor | – | pH 8 | 3400
COc1cc2c3c(c1OC)-c1c(OC)ccc(-c4ccc(C#N)cc4)c1CC3N(C)CC2 (stereo not shown) | ADRA1A | cell-free assay, radioligand | – | – | 0.322
CCOC(=O)[C@@]12C[C@@H]1[C@@H](n1cnc3c(NCc4cccc(Cl)c4)nc(C#Cc4ccc(Cl)s4)nc31)[C@H](O)[C@@H]2O | Tspo | cell-free assay, radioligand | – | – | 0.51
Cc1cc(Oc2ncccc2CN2CCN(c3ccccc3[N+](=O)[O-])CC2)ccc1-c1c(C)c(=O)[nH]c(=O)n1C | ADRA1A | ligand displacement, radioligand | – | – | 1.98
COc1cc(C2Oc3cc([C@H]4Oc5cc(O)cc(O)c5C(=O)[C@@H]4O)ccc3OC2CO)ccc1O (stereo partly shown) | SQLE | enzyme activity, inhibitor | – | – | 1.42
COc1ccc(Cl)cc1N1CCN(Cc2cccnc2Oc2ccc(-c3c(C)c(=O)[nH]c(=O)n3C)c(C)c2)CC1 | ADRA1A | ligand displacement, radioligand | – | – | 0.353
OC[C@@]12C[C@@H]1[C@@H](n1cnc3c(NC(C4CCC4)C4CCC4)nc(C#Cc4ccc(Cl)s4)nc31)[C@H](O)[C@@H]2O | Tspo | cell-free assay, radioligand | – | – | 0.67
Cc1cc(Oc2ncccc2CN2CCN(c3cccc(Cl)c3Cl)CC2)ccc1-c1c(C)c(=O)[nH]c(=O)n1C | ADRA1A | ligand displacement, radioligand | – | – | 1.93
C=CC(=O)N1C[C@H](Nc2ncnc3[nH]ccc23)CC[C@@H]1C | Solute carrier family 22 member 6 (SLC22A6, Homo sapiens, UniProt Q4U2R8) | transporter uptake, inhibitor | HEK293 | pH 7.4 | 156
Cc1cc(Oc2ncccc2CN2CCN(c3ccccc3Cl)CC2)ccc1-c1c(C)c(=O)[nH]c(=O)n1C | ADRA1A | ligand displacement, radioligand | – | – | 0.93
O=c1cc(-c2ccc(O)cc2)oc2cc(O[C@@H]3O[C@H](CO)[C@@H](O)[C@H](O)[C@H]3O)cc(O)c12 | SQLE | enzyme activity, inhibitor | – | – | 0.66
